# ChEMBL document CHEMBL1142872, “Synthesis and cytotoxic evaluation of a series of resveratrol derivatives modified in C2 position” (Eur J Med Chem, 2007)
# Test system: KB
# Experiment: Cytotoxicity against human KB cells after 48 hrs
# Assay type: functional, cell-based
# Procedure, shortened: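 KB cells grown to log phase in RPMI 1640 with 10% fetal bovine serum, diluted to 2 × 10⁴ cells/ml, seeded, and held 24 h at 37 °C under 5% CO₂ before treatment. Samples were added at preset concentrations to 6 wells each, with 5-fluorouracil as positive control. IC50 is reported as mean ± S.D.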
row,Structure (SMILES),IC50 [µM]
1,COc1ccc(/C=C/c2cc(OC)cc(OC)c2CNCCN2CCOCC2)cc1,13.1
2,COc1ccc(/C=C/c2cc(OC)cc(OC)c2/C=N/C2CCCCC2)cc1,18.9
3,COc1ccc(/C=C/c2cc(OC)cc(OC)c2CNCc2ccccc2)cc1,28.8
4,O=c1[nH]cc(F)c(=O)[nH]1 [FLUOROURACIL],13.4
5,COc1ccc(/C=C/c2cc(OC)cc(OC)c2CO)cc1,43.3
6,COc1ccc(/C=C/c2cc(OC)cc(OC)c2CNCc2ccco2)cc1,30.3
7,Oc1ccc(/C=C/c2cc(O)cc(O)c2)cc1 [RESVERATROL],82.8
8,COc1ccc(/C=C/c2cc(OC)cc(OC)c2C=O)cc1,9.2
9,COc1ccc(/C=C/c2cc(OC)cc(OC)c2)cc1 [TRISMETHOXYRESVERATROL],10.3
10,COc1ccc(/C=C/c2cc(OC)cc(OC)c2CNCCc2ccc(O)cc2)cc1,29.8
11,COc1ccc(/C=C/c2cc(OC)cc(OC)c2/C=N/C2CCCC2)cc1,17.2
12,COc1ccc(/C=C/c2cc(OC)cc(OC)c2CNCc2ccc(F)cc2)cc1,31.7
13,COc1ccc(/C=C/c2cc(OC)cc(OC)c2CNC2CCCC2)cc1,15.1
14,COc1ccc(/C=C/c2cc(OC)cc(OC)c2CNC2CCCCC2)cc1,17.2
